Hits are enriched below; roughly 4.1% of the tested compounds scored in any of these assays.
KCNK9 inh – inhibitors of human KCNK9 two-pore domain potassium channel; Q9NPC2; HEK293 KCNK9, FluxOR thallium flux fluorescence; stronger effect = lower value; B-score at 10 µM; 310,000 tested, 1.2% active;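 active = ratio B-score over 3 SD below the library mean, with starting fluorescence within 5 SD of its mean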;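 note: negative B-score means less thallium flux so channel inhibition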
KCNQ1 block – human KCNQ1 channel inhibition | 310,000 tested, 1.3% active | AID 2642 | CHO-K1 KCNQ1, FluxOR thallium flux fluorescence; stronger effect = higher value | B-score at 10 µM;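 active = compounds whose thallium flux B-score, printed positive for inhibition, exceeds three library SD while starting fluorescence stays within three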;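 note: channel opened by potassium depolarization with thallium stimulus after 20 min compound exposure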
KCNQ1 act – potentiators or activators of human KCNQ1 potassium channel; 310,000 tested, 0.35% active; AID 2648; CHO-K1 KCNQ1, thallium flux FluxOR fluorescence; stronger effect = higher value; B-score at 10 µM;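 active = fluorescence ratio B-score, a plate-corrected score, at least three library SD, with initial intensity B-score within 5 SD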
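Doses: Single concentration per compound, DMSO matched to controls | Test system: KCNQ1-transfected CHO-K1 cells | Timing: 90 min dye loading and 20 min compound exposure, both at room temperature | Measured by: Kinetic FluxOR thallium fluorescence, 10-s 1-Hz baseline, 110-s post-stimulus read | Medium: Assay buffer with matched DMSO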
KCNK3 block – human KCNK3 channel inhibition, primary screen; O14649; 340,000 tested, 0.84% active; AID 602410; B-score at 10 µM; CHO-KCNK3 thallium flux, FluxOR fluorescence; stronger effect = lower value;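 active = B-score under library mean minus 4 SD, starting fluorescence ratio at most library mean plus 5 SD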;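 note: more negative B-score means stronger inhibition of thallium flux through KCNK3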
Target sequence (O14649 whole entry, looked up): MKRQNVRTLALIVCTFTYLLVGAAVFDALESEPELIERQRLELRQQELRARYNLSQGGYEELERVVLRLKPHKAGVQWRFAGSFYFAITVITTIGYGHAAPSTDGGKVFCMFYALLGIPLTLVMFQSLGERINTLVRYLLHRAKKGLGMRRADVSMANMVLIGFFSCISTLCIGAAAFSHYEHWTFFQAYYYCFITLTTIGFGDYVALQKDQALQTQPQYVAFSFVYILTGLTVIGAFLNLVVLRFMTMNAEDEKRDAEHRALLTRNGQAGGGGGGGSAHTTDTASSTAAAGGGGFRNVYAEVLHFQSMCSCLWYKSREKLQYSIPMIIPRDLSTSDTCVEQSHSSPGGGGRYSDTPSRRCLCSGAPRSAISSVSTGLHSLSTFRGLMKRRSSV
KCC2 mod – modulators of human KCC2 chloride dependent transport; Q9H2X9; KCC2 cells, thallium flux FluoZin-2 fluorescence; B-score of Tl+ flux slope (higher = more flux/activation; lower = inhibition) at 10 µM; 190,000 tested, 2.2% active;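 active = thallium flux slope and its plate-corrected score both differing from the plate sample mean at a set confidence after two filtering rounds, in either direction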;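 note: slope of fluorescence scaled to starting intensity during 10 to 20 s after thallium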
hERG protect – hERG (human) protection from proarrhythmic block. Q12809. CHO-hERG, FluxOR thallium flux, dofetilide IC70 present. activation (rescue from dofetilide block), less the hit threshold, % at 10 µM. 310,000 tested, 0.51% active. AID 1511;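 active = activation above the mean of controls blocked by dofetilide plus 5 SD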;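 note: thallium influx through hERG after potassium depolarization seen as dye fluorescence rise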
KCC2 sec1 – KCC2 (human) modulation, secondary assay; shares compounds with KCC2 mod; HEK293-KCC2, thallium flux, FluoZin2 fluorescence; stronger effect = higher value; normalised thallium flux (F/F0 slope) at 10 µM; 3,700 tested, 15% active; AID 1713;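 active = thallium flux slope above the same plate's solvent-only control mean plus 3 SD; inconclusive = the two replicate wells disagree; inactive = no significant difference from solvent-only control wells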
KCC2 bumet counter – thallium flux persisting under bumetanide in KCC2 cells, counter-screen secondary assay; shares compounds with KCC2 mod; HEK293-KCC2 + bumetanide/ouabain, thallium flux FluoZin2; stronger effect = higher value; normalized thallium flux at 10 µM; 3,700 tested, 49% active; AID 1714;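 active = thallium entry rate above the same plate's blocked-transporter control wells by more than 3 SD; inconclusive = the two repeat wells disagree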;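 note: raw slope of fluorescence over initial fluorescence between 10 and 20 s after thallium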
KCC2 secondary2 – confirmation of human KCC2 transport modulators; 3,700 tested, 23% active; shares compounds with KCC2 mod; normalized thallium flux at 10 µM; HEK293-KCC2, thallium flux FluoZin2 fluorescence; actives lie on both sides; F/F0 rise rate, 10–20 s post-thallium;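 active = thallium flux slope more than 3 SD above or below the plate's solvent-only control mean, mostly below; inconclusive = the two repeat wells disagreed; inactive = no significant shift from solvent-only controls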;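 note: raw slope with 0.1% DMSO as baseline and bumetanide as block control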
HEK293 Tl flux – counter-screen for KCC2 modulators: effect in parental HEK293 cells. shares compounds with KCC2 mod. thallium flux FluoZin2, ouabain; baseline-ratio fluorescence slope, 10–20 s after thallium. thallium flux rate (normalised fluorescence) at 10 µM. 3,700 tested, 46% active. AID 1716;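 active = thallium flux rate significantly above the same plate's solvent-only control wells, beyond their mean plus 3 SD; inconclusive = the two replicate wells gave conflicting results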
KCC2 ouabain – KCC2 (human) modulation, ouabain retest | 3,700 tested, 48% active | shares compounds with KCC2 mod | HEK293-KCC2, thallium flux FluoZin2 fluorescence; bidirectional: low = inhibitor, high = activator | raw Tl+ flux slope (below DMSO = inhibition, above = activation) at 10 µM | AID 1717;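 active = thallium flux slope beyond 3 SD from same-plate DMSO control mean in most replicates, usually higher, sometimes lower; inconclusive = repeat tests gave conflicting results; inactive = no significant difference from controls in most replicates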;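 note: slope of initial-normalized fluorescence between seconds 10 and 20 after thallium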
HEK counter2 – parental HEK flux effect, counter-screen 2. 3,700 tested, 33% active. thallium flux slope at 10 µM. HEK293 parental, thallium flux FluoZin-2 fluorescence slope. shares compounds with KCC2 mod;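 active = thallium flux slope above the same plate's solvent-control mean plus 3 SD in both duplicate wells; inconclusive = duplicate wells that disagreed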;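 note: run without ouabain in cells lacking the KCC2 cotransporter; slope of fluorescence scaled to its starting value between 10 and 20 s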
* = called active by the depositor; i = inactive; ? = inconclusive; nt = no result shown.

SMILES	KCNK9 inh	KCNQ1 block	KCNQ1 act	KCNK3 block	KCC2 mod	hERG protect	KCC2 sec1	KCC2 bumet counter	KCC2 secondary2	HEK293 Tl flux	KCC2 ouabain	HEK counter2
CC(NCc1ccc(F)cc1)C(=O)Nc1cc(S(=O)(=O)N2CCCCC2)ccc1Cl (stereo not drawn)	i	i	i	i	-4.7*	-5	0.01	0.008*	?	0.0064	0.016*	0.01
Cc1ccc(NC2CCCN(C(=O)c3ccc4nccnc4c3)C2)cc1C (stereo not drawn)	i	i	i	i	nt	-11	nt	nt	nt	nt	nt	nt
Cc1oc(-c2ccccc2)nc1CS(=O)CC(=O)N1CCc2ccccc2C1 (stereo not drawn)	i	i	i	i	nt	-12	0.0054	?	0.024*	0.0073	?	0.0097
CC(C)(C)NC(=O)CSc1nc(N)c(NC(=O)c2ccccc2F)c(=O)[nH]1	i	i	i	i	-1.3	-12	nt	nt	nt	nt	nt	nt
COc1ccc2[nH]c(C(=O)NCCN3CCCCC3)cc2c1	i	i	i	nt	0.76	-3	nt	nt	nt	nt	nt	nt
O/C(=C\c1ccc2ccccc2n1)c1ccc(O)cc1O	i	i	i	i	-5.1*	-12	0.0058*	0.0055	0.029	0.0075	0.014*	0.011
C/C(=N/NC(=O)c1cc(-c2ccc(Cl)s2)[nH]n1)c1ccco1	i	i	i	i	10*	-3	0.0077	0.0096*	0.029	0.013*	0.021	?
Cc1ccc(OCC(=O)NNC(=O)C(=O)N2CCCC2)c(C)c1	i	i	i	i	4.3*	-3	0.0054	0.013*	0.035	0.013*	?	0.015*
CCOc1ccc2[nH]c3c(=O)n(CCc4ccc(OC)cc4)cnc3c2c1	i	i	i	i	-0.036	-6	nt	nt	nt	nt	nt	nt
Cc1cc(C)c(C)c(S(=O)(=O)NCC(=O)O)c1C	i	i	i	i	0.55	-4	nt	nt	nt	nt	nt	nt
CC(Sc1nnc(-c2cccs2)n1-c1ccccc1)C(=O)NCc1ccco1 (stereo not drawn)	i	i	i	i	nt	-8	nt	nt	nt	nt	nt	nt
COc1cc(C(=S)N2CCOCC2)ccc1OC(=O)Cc1ccc(F)cc1	i	i	i	i	-4.8*	-4	0.0089	0.0057	0.028*	0.0074	0.015*	0.011
COCCN(CCOC)C(=O)c1ccc(SCc2ccc(C)cc2)c([N+](=O)[O-])c1	i	i	i	i	-4.4*	-12	0.0064	0.0055	0.029	0.0059	0.015*	0.01
Cn1c(C(=O)NCCCN2CCc3ccccc3C2)cc2c(=O)n(C)c3ccccc3c21	i	i	i	i	nt	-17	0.0058	0.0054	0.023*	0.0078	?	0.012
CC(=O)c1cccc(NC(=S)NC(=O)c2ccccc2Cl)c1	i	i	i	i	5.4*	-3	0.008	0.026*	0.034	0.017*	0.028*	0.013*
Cc1cccc(NC(=S)NNC(=S)NC2CCCCC2)c1C	i	i	i	i	4*	-8	0.0089	0.012*	0.03	0.0094*	?	0.011
O=C(Cc1c[nH]c2ccccc12)NC1(C(=O)NC2CCCC2)CCCCC1	i	i	i	i	0.45	-1	nt	nt	nt	nt	nt	nt
O=C(Nc1cccc(C(F)(F)F)c1)Oc1ccc(Cl)c2cccnc12	i	i	i	i	14*	-2	0.016	0.022*	0.031	0.014*	0.021*	0.016*
CCOc1nc(-c2ccncc2)nc2ccccc12	i	i	i	i	-1.2	-2	0.007	0.004	?	0.0063	0.017	0.0096
O=C1Cc2ccccc2C(=O)N1CCc1ccccc1	i	i	i	i	nt	-12	0.0067	0.0047	0.028	0.0074	0.018	0.011
CCOC(=O)C1=C2N(C)c3ccccc3N2CCC1=O	nt	nt	nt	i	-0.3	nt	nt	nt	nt	nt	nt	nt
COc1ccc(NC(=O)COC(=O)/C=C/c2cnc3ccccc3n2)cc1	i	i	i	i	0.67	-9	nt	nt	nt	nt	nt	nt
O=C(O)Cc1sc(Nc2ccccc2)nc1-c1ccc(Cl)cc1	i	i	i	i	-6.7*	-4	0.0083	0.01*	0.033	0.0075	?	0.011
Cc1ccc(S(=O)(=O)Oc2ccccc2/C=C2\SC(=O)NC2=O)cc1	i	8*	i	i	-6*	-16	?	0.004	0.024*	0.0066*	0.015*	0.01
Cc1ccc(C(=O)CSc2ncnc3sc4c(c23)CCC(C)C4)cc1 (stereo not drawn)	i	i	i	i	4.2*	-14	?	0.037*	0.037	?	?	0.012
O=C(NCc1ccco1)c1ccc(Br)c(S(=O)(=O)N2CCCCC2)c1	i	i	i	i	nt	-3	0.0068	0.0037	?	0.0071	0.016	0.0093
CN(C)C(=O)c1cc(C(=O)Cc2ccccc2)c[nH]1	i	i	i	i	nt	-6	nt	nt	nt	nt	nt	nt
CCCC(=O)NC(c1ccc(OC)cc1)c1c(O)ccc2ccccc12 (stereo not drawn)	i	i	i	i	nt	-9	nt	nt	nt	nt	nt	nt

Bioassay records as filed in PubChem BioAssay.
